Laboratory results reported in ChEMBL document CHEMBL1132231, “New generation dopaminergic agents. 6. Structure-activity relationship studies of a series of 4-(aminoethoxy)indole and 4-(aminoethoxy)indolone derivatives based on the newly discovered 3-hydroxyphenoxyethylamine D2 template” (J Med Chem, 1999).

Legend:
[1] = biological target: T1, 5-hydroxytryptamine receptor 1A (Rattus norvegicus, UniProt P19327); test: In vitro binding affinity towards 5-hydroxytryptamine 1A receptor by the displacement of [3H]8-OH-DPAT radioligand in rat hippocampal homogenates; type: tissue-based, Hippocampus
T1 sequence (P19327 whole entry): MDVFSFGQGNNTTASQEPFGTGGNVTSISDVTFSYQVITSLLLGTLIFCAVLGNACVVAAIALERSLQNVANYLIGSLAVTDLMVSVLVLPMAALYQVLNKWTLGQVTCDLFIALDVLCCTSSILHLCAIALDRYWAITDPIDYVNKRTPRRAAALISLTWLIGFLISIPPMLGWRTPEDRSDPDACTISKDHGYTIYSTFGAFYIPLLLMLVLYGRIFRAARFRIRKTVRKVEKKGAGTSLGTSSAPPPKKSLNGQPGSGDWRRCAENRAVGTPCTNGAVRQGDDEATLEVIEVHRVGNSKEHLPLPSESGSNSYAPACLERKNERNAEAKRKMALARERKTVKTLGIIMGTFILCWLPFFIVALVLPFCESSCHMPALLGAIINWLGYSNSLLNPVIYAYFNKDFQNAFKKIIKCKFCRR

[2] = biological target: T2, Adrenergic receptor alpha-1 (Rattus norvegicus, UniProt P15823+P23944+P43140); test: In vitro binding affinity towards Alpha-1 adrenergic receptor by the displacement of [3H]prazosin radioligand in rat cortical homogenates
T2 sequence (P15823 whole entry): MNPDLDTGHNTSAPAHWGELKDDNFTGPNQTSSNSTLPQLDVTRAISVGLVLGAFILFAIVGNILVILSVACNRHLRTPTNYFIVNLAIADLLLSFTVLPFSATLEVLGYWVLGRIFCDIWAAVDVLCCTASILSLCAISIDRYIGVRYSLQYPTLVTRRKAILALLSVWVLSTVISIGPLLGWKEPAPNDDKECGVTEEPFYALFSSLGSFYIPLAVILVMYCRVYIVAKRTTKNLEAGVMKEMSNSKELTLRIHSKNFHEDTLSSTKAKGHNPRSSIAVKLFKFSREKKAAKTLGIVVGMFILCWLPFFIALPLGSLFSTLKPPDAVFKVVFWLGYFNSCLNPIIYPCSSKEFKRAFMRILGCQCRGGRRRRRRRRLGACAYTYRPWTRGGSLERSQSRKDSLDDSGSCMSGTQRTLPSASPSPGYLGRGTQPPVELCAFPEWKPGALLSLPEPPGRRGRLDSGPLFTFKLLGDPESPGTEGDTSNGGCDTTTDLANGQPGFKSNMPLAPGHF
T2 sequence (P23944 whole entry): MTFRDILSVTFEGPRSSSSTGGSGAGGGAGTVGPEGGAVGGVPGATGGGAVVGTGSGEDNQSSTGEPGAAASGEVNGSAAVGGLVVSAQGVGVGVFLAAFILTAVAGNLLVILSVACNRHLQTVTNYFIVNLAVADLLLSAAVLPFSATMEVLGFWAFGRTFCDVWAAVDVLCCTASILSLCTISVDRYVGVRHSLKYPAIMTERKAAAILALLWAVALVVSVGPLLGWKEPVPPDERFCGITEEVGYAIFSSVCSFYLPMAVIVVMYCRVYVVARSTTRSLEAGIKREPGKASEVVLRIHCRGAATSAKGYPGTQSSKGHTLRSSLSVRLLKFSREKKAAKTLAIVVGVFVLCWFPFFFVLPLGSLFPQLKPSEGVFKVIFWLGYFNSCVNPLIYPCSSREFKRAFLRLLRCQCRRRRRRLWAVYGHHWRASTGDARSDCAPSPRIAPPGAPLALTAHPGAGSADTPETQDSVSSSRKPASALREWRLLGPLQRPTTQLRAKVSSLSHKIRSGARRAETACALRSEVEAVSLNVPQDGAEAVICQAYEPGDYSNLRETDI
T2 sequence (P43140 whole entry): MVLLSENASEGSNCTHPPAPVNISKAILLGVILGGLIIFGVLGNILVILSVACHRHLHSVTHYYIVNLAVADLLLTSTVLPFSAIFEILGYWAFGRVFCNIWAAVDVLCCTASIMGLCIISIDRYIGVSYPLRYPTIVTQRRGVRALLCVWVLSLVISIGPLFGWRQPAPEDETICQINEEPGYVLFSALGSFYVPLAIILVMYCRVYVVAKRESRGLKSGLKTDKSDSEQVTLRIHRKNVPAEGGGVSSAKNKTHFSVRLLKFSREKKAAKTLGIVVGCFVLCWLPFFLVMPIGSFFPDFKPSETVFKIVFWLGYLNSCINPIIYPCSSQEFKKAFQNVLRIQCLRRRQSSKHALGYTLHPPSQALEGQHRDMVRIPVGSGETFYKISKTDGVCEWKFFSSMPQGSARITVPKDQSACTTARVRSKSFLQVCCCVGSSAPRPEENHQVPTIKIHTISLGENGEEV

[3] = biological target: T2, Adrenergic receptor alpha-1; test: In vitro binding affinity towards alpha-1 adrenergic receptor by the displacement of [3H]prazosin radioligand in rat cortical homogenates
How it was run: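 Rat cortical homogenates labelled with [3H]prazosin (0.2 nM), incubated 30 min at 25 °C. Stopped with cold 50 mM Tris pH 7.4, then rapid filtration. Triplicate, at least eight concentrations. Nonlinear regression gave IC50, converted to apparent Ki by Cheng-Prusoff. Means of at least two experiments ± SEM; values without SEM are single determinations.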

D(2) dopamine receptor [4] = biological target: T3, D(2) dopamine receptor (Rattus norvegicus, UniProt P61169); test: In vitro high binding affinity towards Dopamine receptor D2 by the displacement of [3H]quinpirole radioligand in rat striatal membranes; type: cell membranes, Membrane
T3 sequence (P61169 whole entry): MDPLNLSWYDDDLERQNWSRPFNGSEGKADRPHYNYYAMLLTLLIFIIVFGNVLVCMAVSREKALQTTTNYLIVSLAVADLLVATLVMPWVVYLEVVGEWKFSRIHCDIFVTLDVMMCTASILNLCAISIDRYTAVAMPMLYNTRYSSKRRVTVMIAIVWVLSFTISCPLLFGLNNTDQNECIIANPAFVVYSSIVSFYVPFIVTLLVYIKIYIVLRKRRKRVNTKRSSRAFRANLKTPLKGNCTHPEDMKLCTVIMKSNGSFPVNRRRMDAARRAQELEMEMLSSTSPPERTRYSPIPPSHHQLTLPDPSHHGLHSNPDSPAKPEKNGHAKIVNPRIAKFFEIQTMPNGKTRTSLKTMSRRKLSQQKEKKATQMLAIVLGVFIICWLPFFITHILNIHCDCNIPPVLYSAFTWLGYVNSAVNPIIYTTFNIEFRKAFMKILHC

D(2) dopamine receptor [5] = biological target: T3, D(2) dopamine receptor; test: In vitro low binding affinity towards Dopamine receptor D2 by the displacement of [3H]spiperone radioligand in rat striatal membranes; type: cell membranes, Membrane
[6] = biological target: D(2) dopamine receptor (Rattus norvegicus) (UniProt P61169); test: Ratio of Dopamine D2 receptor (low)and Dopamine D2 receptor (high)
Chain of D(2) dopamine receptor (Rattus norvegicus) (P61169 whole entry): as above
How it was run: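 Ratio Ki(low)/Ki(high). Ki(low) comes from displacement of 1 nM [3H]spiperone in striatal membranes with 1 mM GppNHp and NaCl, 37 °C for 5 min. […] Both Ki values derived by Cheng-Prusoff from nine concentrations in triplicate; the ratio serves as an estimate of intrinsic activity.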

SMILES | Ki [1] [nM] | Ki [2] [nM] | Ki [3] [nM] | Ki (D(2) dopamine receptor [4]) [nM] | Ki (D(2) dopamine receptor [5]) [nM] | Ratio [6]
O=C1Cc2c(OCCNCc3cccs3)ccc(Cl)c2N1 | 59 | 5 |  |  |  | 
Fc1ccc(CNCCOc2ccc(Cl)c3[nH]cc(Cl)c23)cc1 | 685 |  | 229 | 50 | 59.5 | 1
CCCCNCCOc1ccc(Cl)c2c1CC(=O)N2 |  |  | 11 | 0.84 | 14.6 | 17
O=C1Cc2c(cccc2OCCNCCCCc2ccccc2)N1 | 1.9 |  | 13 | 0.23 | 2.06 | 9
CN(CCCC(=O)c1ccc(F)cc1)CCOc1cccc2c1CC(=O)N2 | 253 |  | 9.5 | 3.1 | 24.1 | 8
Clc1ccc(OCCNCc2cccs2)c2c(Cl)c[nH]c12 |  |  |  | 12.3 | 38.4 | 3
Cc1ccc(CNCCOc2ccc(Cl)c3c2CC(=O)N3)cc1 | 1170 |  | 334 | 0.64 | 5.5 | 9
O=C1Cc2c(OCCN3Cc4ccccc4C3)ccc(Cl)c2N1 | 41 | 85 |  | 0.44 | 2.85 | 
Oc1ccc2c(c1)O[C@@H](CNCc1ccccc1)CN2 |  |  |  | 6.7 | 130 | 
Clc1ccc(OCCNCc2ccccc2)c2cc[nH]c12 | 193 |  | 138.5 | 7.4 | 14.4 | 2
NCCOc1cccc2c1CC(=O)N2 | 664 | 11081 |  | 6.93 | 268 | 
O=C1Cc2c(OCCNCc3ccc(Cl)cc3)ccc(Cl)c2N1 | 1890 | 134 |  | 1.4 | 4.1 | 
CNCCOc1cccc2c1CC(=O)N2 | 276 |  | 1057 | 2 | 147 | 74
O=C(c1c[nH]c2c(Cl)ccc(OCCNCc3ccccc3)c12)C(F)(F)F | 51 |  | 97.5 |  |  | 
O=C1Cc2c(OCCNCc3cccs3)ccc(F)c2N1 | 39 | 32 |  | 0.66 | 21.8 | 
O=C1Cc2c(OCCNCc3ccsc3)ccc(Cl)c2N1 | 83 | 14 |  | 0.24 | 3.32 | 
O=C1Cc2c(OCCNCCCc3c[nH]c4ccccc34)ccc(F)c2N1 | 12 |  | 26 | 0.15 | 3.03 | 20
O=C1Cc2c(OCCN3Cc4ccccc4C3)ccc(F)c2N1 | 13 |  | 268 | 2.08 | 16 | 7
O=C1Cc2c(OCCNCc3ccccc3)ccc(Cl)c2N1 | 2660 |  | 350 | 0.41 | 2.8 | 7
O=C1Cc2c(OCCNCc3ccsc3)ccc(F)c2N1 | 24 | 39 |  | 0.84 | 17.8 | 

SMILES | Ki [1] [nM] | Ki [2] [nM] | Ki [3] [nM] | Ki (D(2) dopamine receptor [4]) [nM] | Ki (D(2) dopamine receptor [5]) [nM] | Ratio [6]
c1ccc(CCCCNCCOc2cccc3[nH]ccc23)cc1 | 0.4 |  | 11.5 | 5.3 | 14.4 | 3
Oc1cccc(OCCNCc2ccccc2)c1 | 1780 |  | 5291 |  | 115 | 32
O=C1Cc2c(OCCNCc3cccc(-c4ccccc4)c3)ccc(F)c2N1 | 625 | 2899 |  |  |  | 
O=C1Cc2c(cccc2OCCNCc2ccccc2)N1 | 306 | 1448 |  | 0.21 | 11.4 | 
O=C1Cc2c(OCCNCc3ccccc3)ccc(F)c2N1 | 535 | 52 |  | 0.63 | 5.3 | 
Clc1ccc(OCCNCc2ccccc2)c2c(Cl)c[nH]c12 | 219 |  | 66 | 7 | 19.9 | 3
O=C1Cc2c(OCCN3CCc4ccccc4C3)ccc(F)c2N1 | 25 | 128 |  | 0.86 | 5.02 | 
NCCOc1ccc(F)c2c1CC(=O)N2 | 25 |  | 25 | 12.1 | 916 | 76
O=C1Cc2c(OCCNCc3ccc(F)cc3)ccc(Cl)c2N1 | 6560 |  | 431 | 1.3 | 13.8 | 11
CN(CCOc1ccc(Cl)c2c1CC(=O)N2)Cc1ccccc1 | 8 |  | 41 | 2.6 | 23.4 | 9
c1ccc(CNC[C@H]2CCc3ccc4[nH]ccc4c3O2)cc1 | 0.4 | 24 |  | 1.9 | 35.9 | 
O=C1Cc2c(OCCNCc3ccc(-c4ccccc4)cc3)ccc(Cl)c2N1 | 38 |  | 268 | 17.4 | 46.7 | 3
CN(CCOc1cccc2c1CC(=O)N2)Cc1ccccc1 | 6260 | 4829 |  | 0.76 | 49.6 | 
O=C1Cc2c(OCCNCc3ccc(-c4ccccc4)cc3)ccc(F)c2N1 | 340 | 220 |  | 4.8 | 27.4 | 
O=C1Cc2c(OCCNCc3ccc4ccccc4c3)ccc(F)c2N1 | 121 |  | 154 | 0.63 | 9 | 14
O=C1Cc2c(ccc3c2O[C@@H](CNCc2ccccc2)CC3)N1 | 8.5 |  | 165 | 0.14 | 5.9 | 42
Clc1ccc(CNCCOc2ccc(Cl)c3[nH]cc(Cl)c23)cc1 |  |  | 458 | 77.1 | 29.8 | 0.4
O=C1Cc2c(OCCNCC3CCCCC3)ccc(F)c2N1 | 17 | 380 |  | 0.65 | 5.6 | 
O=C1Cc2c(OCCN3CCc4ccccc4C3)ccc(Cl)c2N1 | 17 |  | 143 | 0.55 | 4.27 | 8
